Bioassay records from PubChem BioAssay.
Rows were chosen to be rich in hits. Some 2.9% of all compounds tested hit in one or more screens of this group.
Cneo AK release: Cryptococcus neoformans cell lysis inducers, primary screen, AK release luminescence, single concentration; actives 0.2% (n = 360,000); lysis activity, % at 15 µM; C. neoformans lysis, adenylate kinase release luminescence, 4 h; normalised: neutral wells 0, clomiphene wells 100; AID 651654, 2012;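 active means mean lysis activity across replicates of at least 80%, whatever share of replicates individually reach that level; inactive means mean lysis activity below 80%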
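Material – log-phase Cryptococcus neoformans yeast cells · Input – 5 × 10^6 yeast cells/mL · Medium – fresh YPD growth medium · Doses – single compound concentration per well · Timing – static 4 h at 37 °C with compound, 1 h detection · Detection – adenylate kinase release luminescence · Read-out – signal increase indicating cell lysis · Control set – Clomiphene as positive lysis control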
PglD inh: C. jejuni PglD acetyltransferase inhibitors, primary screen, biochemical, DTNB colorimetric, single point; actives 0.098% (n = 360,000); UDP-N-acetylbacillosamine N-acetyltransferase PglD (Campylobacter jejuni); inhibition, % at 12.5 µM; AID 602405, 2012; purified PglD enzyme, DTNB colorimetric CoA detection; in the data active means inhibition above about 16%, passing the limit was not always enough
PGC1a acetyl inh: inhibitors of PGC1a acetylation signal, primary screen, cell-based, U2OS, AlphaScreen, inhibitor mode; AlphaScreen anti-acetyl-lysine; with virally co-expressed GCN5 acetyltransferase; inhibition, % at 15.6 µM; actives 0.17% (n = 350,000); AID 651687, 2012;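 active means every replicate shows inhibition of at least 40%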;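 further: 0% = neutral control wells and 100% = positive control wells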
Vif inh: HIV Vif self-association inhibitors, primary screen, imaging, HEK293T, single point. HEK293T cells, Vif self-association by quenched fluorescence, 24 h. inhibition, % at 7.49 µM. actives 0.35% (n = 340,000). AID 602346, 2012; in the data active means inhibition above about 50%, passing the limit was not always enough
FGF22 binding: binders of human FGF22 protein, primary screen, FGF22 synaptogenesis inhibitor project, biophysical, thermal shift, single point; Fibroblast growth factor 22 (Homo sapiens), Q9HCT0; recombinant FGF22 thermal shift, SYPRO orange fluorescence; percent of sucrose octasulfate shift, DMSO zero; activity (Tm shift, normalised), % at 9.99 µM; actives 1.5% (n = 340,000); AID 651658, 2012;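 active means mean Tm shift, scaled 0 neutral to 100 positive control, at about 1.3% or above, every replicate too, limit read from the data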
Target sequence (Q9HCT0 whole entry, looked up): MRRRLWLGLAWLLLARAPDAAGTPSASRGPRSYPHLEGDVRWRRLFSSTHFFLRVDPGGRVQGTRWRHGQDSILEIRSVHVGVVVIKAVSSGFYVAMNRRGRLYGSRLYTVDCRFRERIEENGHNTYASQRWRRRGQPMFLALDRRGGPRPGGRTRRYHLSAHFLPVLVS
rRNA inh HTS: reduced GFP signal of wild-type E. coli, primary screen, bacterial rRNA inhibitor project, GFP/RFP fluorescence, OD600, single point; E. coli WT GFP vs humanized-ribosome RFP mutants, 24 h; hits give low values; DMSO median 0, no signal -100; GFP signal change (wild-type ribosome), % (no concentration beside the values); actives 1.6% (n = 350,000);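 active means significant combined selectivity score with lowered wild-type GFP, culture density cut under 30%, mutant RFP and density less affected; inactive means any of these conditions unmet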
* marks the source's active call; other numbers are inactive results; ? = inconclusive; . = no result shown.

SMILES	Cneo AK release	PglD inh	PGC1a acetyl inh	Vif inh	FGF22 binding	rRNA inh HTS
COc1ccc(OC)c(NC(=O)CN(C)S(=O)(=O)c2ccc3nc(C)sc3c2)c1	0	-2	-5	-9	.	.
O=C(Nc1ccccc1)c1ccc(Br)c(S(=O)(=O)Nc2cccnc2)c1	.	.	.	-4	.	.
Cc1cccc(NC(=O)CN2C(=O)S/C(=C\c3cccn3-c3cccc(C(=O)O)c3)C2=O)c1	0	-2	19	-10	43*	6
CC(C#N)Sc1nc2ccccc2c(=O)n1-c1ccccc1 (stereo not drawn)	1	-1	6	?	0	-22*
COc1ccc(CCNc2nnc(Sc3nnnn3-c3ccccc3)s2)cc1OC	0	-2	-25	139*	.	.
O=C(Cc1cccnc1)N1CC2(C1)[C@@H](c1ccccc1)[C@@H](CO)N2C(=O)C1CCCCC1	.	.	6	.	0	2
NC(=O)c1ccsc1NC(=O)CSc1nnc(Nc2ccccc2)s1	.	.	.	-13	1.5*	-42
CCN(c1ccc(OC)cc1)S(=O)(=O)c1cc(-c2cc(C)no2)ccc1OC	-4	-3	-1	-6	0	-31*
C[C@@H]1CN([C@@H](C)CO)C(=O)Cc2cc(NC(=O)Cc3cn(C)c4ccccc34)ccc2O[C@H]1CN(C)S(=O)(=O)c1ccc(Cl)cc1	.	.	-16	.	.	-8
Cc1ccc(S(=O)(=O)N(CC(=O)NCc2ccco2)C2CCCCC2)cc1	1	2	1	.	0	-28*
C[C@@H]1CCCCO[C@H](CN(C)C(=O)Nc2ccc(C(F)(F)F)cc2)[C@@H](C)CN([C@H](C)CO)C(=O)c2cc(NS(=O)(=O)c3cn(C)cn3)ccc2O1	-1	2	3	.	1.5*	3
Oc1ccc(/C=N/N=C/c2ccc(O)cc2)cc1	.	.	-10	13	66*	5
CN1CCN(C(=O)C[C@@H]2CC[C@H]3[C@@H](COC[C@H](O)CN3C(=O)Nc3ccc(Cl)cc3)O2)CC1	-2	-3	3	.	0	-34*
CN(C)C(=O)c1ccc(N=Nc2c(O)c3ccccc3[nH]c2=O)cc1	-9	-2	4	-18	0	-21*
CCOC(=O)C1=C(C)N=c2s/c(=C/c3ccc(OCC(=O)O)cc3)c(=O)n2C1c1cc(OC)c(OC)c(OC)c1 (stereo not drawn)	-2	6	3	15	-1	8
Cc1noc(C)c1NC(=O)N(C)C[C@H]1Oc2ccc(N(C)C)cc2C(=O)N([C@H](C)CO)C[C@@H]1C	102*	3	26	.	0	-1
FC(F)(F)c1nnc(-c2ccccc2)nc1Oc1ccc(Cl)cc1Cl	-2	3	-34	51*	.	.
CC(C)NC(=O)CN1C(=O)C(=O)c2ccccc21	0	6	4	-3	.	.
O=C(C1CCN(S(=O)(=O)c2cccc3nsnc23)CC1)N1CCn2c1nc1ccccc12	0	1	8	.	.	.
COc1ccc(/C=N/NC(=O)C(=O)NCc2cccnc2)cc1	1	.	-5	42	44*	4
CNC[C@@H]1Oc2c(NS(=O)(=O)c3cccs3)cccc2C(=O)N([C@@H](C)CO)C[C@H]1C	86*	-27	-5	.	0	4
CC(=O)N(C)C[C@H]1Oc2ncc(C#Cc3ccc(F)cc3)cc2C(=O)N([C@@H](C)CO)C[C@H]1C	-9	1	6	.	0	-1
Cc1ccc(Oc2coc3cc(O)ccc3c2=O)cc1	-3	0	5	-10	0	-24*
S=C(NCCc1ccccc1)Nc1nccs1	40	0	12	-13	0	-22*
COCc1[nH]nc2c1C(c1ccc(F)cc1)N(c1ccccc1)C2=O (stereo not drawn)	.	.	.	.	42	-5
SMILES	Cneo AK release	PglD inh	PGC1a acetyl inh	Vif inh	FGF22 binding	rRNA inh HTS
CCc1c(C)nc(SCC(=O)N2CCN(c3ccccc3OC)CC2)[nH]c1=O	.	.	7	7	1	-11
CCN1C(=O)CCCc2ccccc21	0	7	68*	-6	0	10
C[C@@H]1CN([C@H](C)CO)C(=O)c2cc(C3=CCCCC3)cnc2O[C@@H]1CN(C)C(=O)c1cccnc1	.	.	0	.	.	6
Cc1cccc(NC(=O)COc2ccc(Br)cc2/C=N/O)c1	.	.	.	-2	0	-44*
Cc1ccc(C(=O)Cn2nnc3ccccc32)cc1	-3	-7	2	-25	.	.
Cc1ccc(C(=O)Nc2cccc(-c3cn4ccccc4n3)c2)cc1	.	.	33	-1	1	-29*
COCC(=O)N(C)C[C@H]1Oc2cc(-c3ccncc3)ccc2S(=O)(=O)N([C@@H](C)CO)C[C@H]1C	-2	3	3	.	0	5
C=CCC1(O)C(=O)N2C(=C1C(=O)OCC)c1ccc3ccccc3c1CC2(C)C (stereo not drawn)	1	0	-9	-1	.	.
C[C@@H]1CN([C@H](C)CO)C(=O)Cc2cc(NC(=O)NC3CCCCC3)ccc2O[C@@H]1CN(C)Cc1ccccc1	92*	3	.	.	0	2
Cc1ccc([N+](=O)[O-])cc1CN1CCN(c2ncc(Cc3ccccc3)cn2)CC1	.	.	.	.	43*	9
C/C=C/c1ccc([C@H]2[C@@H](CO)N(C(=O)NC(C)C)[C@H]2CN(C)C(=O)CC)cc1	2	1	3	.	0	-1
O=C(Nc1cccc(-c2nc3ccccc3[nH]2)c1)c1cccc(NC(=O)c2ccco2)c1	0	1	-16	72*	.	.
CCCCNc1c(-c2ccc(OC)c(Sc3ccc(OC)cc3)c2)nc2cnccn12	1	4	.	61*	0	-1
CN(C)CCCNC(=O)[C@@H]1[C@@H](CO)[C@@H]2Cn3c(ccc(C4=CCCC4)c3=O)[C@H]1N2Cc1cocn1	-5	-1	.	.	0	3
CCc1ccc(NC(=O)C(=O)NCC(O)c2ccccc2)cc1 (stereo not drawn)	.	.	.	-7	43*	-4
